ChEMBL document CHEMBL4350961, “Discovery of Pyrrolo[3,2- d]pyrimidin-4-one Derivatives as a New Class of Potent and Cell-Active Inhibitors of P300/CBP-Associated Factor Bromodomain” (J Med Chem, 2019)
Activity calls are given as the source filed them. The rule behind the calls is not given here.

Experiments:
[1] = target: Cyclin-dependent kinase 5/CDK5 activator 1 (Homo sapiens) (UniProt Q00535+Q15078); experiment: Inhibition of recombinant full-length human CDK5/p35 at 10 uM using histone H1 as substrate measured after 40 mins in presence of [gamma33P]ATP by scintillation counting method; type: protein-complex assay
[2] = target: Bromodomain-containing protein 4 (Homo sapiens) (UniProt O60885); experiment: Binding affinity to human partial length BRD4 bromodomain 1 long isoform (N44 to E168 residues) expressed in bacterial expression system at 1 uM by BROMOscan assay
How it was run: (§1)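 BROMOscan bromodomain cross-screen run by an outside service, compound at 1 µM against 32 recombinant bromodomains. Binding given as percent of control.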

[3] = target: Bromodomain adjacent to zinc finger domain protein 2B (Homo sapiens) (UniProt Q9UIF8); experiment: Binding affinity to human N-terminal His-tagged BAZ2B assessed as change in melting temperature at 10 uM by SYPRO orange dye-based fluorescence assay
How it was run: (§2)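 Thermal shift with His-tagged human bromodomain at 2 μM final in 10 mM HEPES pH 7.5, 500 mM NaCl. Compound at 10 μM final with 0.1% DMSO; SYPRO Orange at 1:1000. Equilibrated 3 min at 25 °C, then heated from 25 to 95 °C at 1 °C/min. Melting temperature shift taken from fluorescence; at least duplicate.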

[4] = system: Serine/threonine-protein kinase Sgk1 (Homo sapiens), O00141 [S422D]; experiment: Inhibition of recombinant human SGK S422D mutant (60 to end residues) at 10 uM using GRPRTSSFAEGKK as substrate measured after 40 mins in presence of [gamma33P]ATP by scintillation counting method
[5] = target: Insulin receptor-related protein (Homo sapiens) (UniProt P14616); experiment: Inhibition of recombinant human IRR (943 to 1266 residues) at 10 uM using myelin basic protein as substrate measured after 40 mins in presence of [gamma33P]ATP by scintillation counting method
[6] = target: SRSF protein kinase 3 (Homo sapiens) (UniProt Q9UPE1); experiment: Inhibition of recombinant full-length human MSSK1 at 10 uM using ERMRPRKRQGSVRRRV as substrate measured after 40 mins in presence of [gamma33P]ATP by scintillation counting method
[7] = target: Tyrosine-protein kinase ZAP-70 (Homo sapiens) (UniProt P43403); experiment: Inhibition of recombinant full-length human ZAP70 at 10 uM using poly(Glu, Tyr) 4:1 as substrate measured after 40 mins in presence of [gamma33P]ATP by scintillation counting method
[8] = target: Protein kinase C gamma type (Homo sapiens) (UniProt P05129); experiment: Inhibition of recombinant full-length human PKCgamma at 10 uM using histone H1 as substrate measured after 40 mins in presence of [gamma33P]ATP by scintillation counting method
[9] = target: Casein kinase II subunit alpha' (CK2alpha2, Homo sapiens) (UniProt P19784); experiment: Inhibition of recombinant full length human CK2alpha2 at 10 uM using RRRDDDSDDD as substrate measured after 40 mins in presence of [gamma33P]ATP by scintillation counting method
[10] = target: ATPase family AAA domain-containing protein 2 (Homo sapiens) (UniProt Q6PL18); experiment: Binding affinity to human N-terminal His-tagged ATAD2 assessed as change in melting temperature at 10 uM by SYPRO orange dye-based fluorescence assay; how it was run: as §2
[11] = AUC (0 to infinity) in Sprague-Dawley rat at 10 mg/kg, po administered via gavage by LC-MS/MS analysis; type: ADME, organism-based; design: dose 10 mg/kg, route oral, time infinity; conditions: in vivo
How it was run: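 Serial jugular blood samples taken at designated times and spun to plasma at 4 ℃. Plasma mixed with acetonitrile holding internal standard, then LC-MS/MS. Parameters from noncompartmental fitting.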

[12] = target: Tyrosine-protein kinase JAK1 (Homo sapiens) (UniProt P23458); experiment: Inhibition of recombinant human JAK1 (866 to end residues) at 10 uM using GEEPLYWSFPAKKK as substrate measured after 40 mins in presence of [gamma33P]ATP by scintillation counting method
[13] = target: Serine/threonine-protein kinase PLK2 (Homo sapiens) (UniProt Q9NYY3); experiment: Inhibition of human Snk (65 to 409 residues) using casein as substrate measured after 40 mins in presence of [gamma33P]ATP by scintillation counting method
How it was run: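 Kinase panel of 422 kinases screened by Eurofins KinaseProfiler at a single test-compound concentration of 10 µM.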

[14] = target: G protein-coupled receptor kinase 3 (Homo sapiens) (UniProt P35626); experiment: Inhibition of recombinant full-length human GRK3 at 10 uM using casein as substrate measured after 40 mins in presence of [gamma33P]ATP by scintillation counting method
[15] = system: Mast/stem cell growth factor receptor Kit (Homo sapiens), P10721 [V654A]; experiment: Inhibition of recombinant human c-Kit V654A mutant (544 to end residues) at 10 uM using GGMEDIYFEFMGGKKK as substrate measured after 40 mins in presence of [gamma33P]ATP by scintillation counting method
[16] = target: Tyrosine-protein kinase Yes (Homo sapiens) (UniProt P07947); experiment: Inhibition of recombinant full-length human Yes at 10 uM using poly(Glu, Tyr) 4:1 as substrate measured after 40 mins in presence of [gamma33P]ATP by scintillation counting method
[17] = target: Vascular endothelial growth factor receptor 1 (Homo sapiens) (UniProt P17948); experiment: Inhibition of recombinant human Flt1 (783 to end residues) at 10 uM using KKKSPGEYVNIEFG as substrate measured after 40 mins in presence of [gamma33P]ATP by scintillation counting method
[18] = system: Fibroblast growth factor receptor 1 (Homo sapiens), P11362 [V561M]; experiment: Inhibition of recombinant human FGFR1 V561M mutant (456 to 765 residues) at 10 uM using GGEEEEYFELVKKKK as substrate measured after 40 mins in presence of [gamma33P]ATP by scintillation counting method
[19] = target: Histone acetyltransferase KAT2A (Homo sapiens, UniProt Q92830); experiment: Binding affinity to human partial length GCN5L2 (E726 to K837 residues) expressed in bacterial expression system at 1 uM by BROMOscan assay; how it was run: as §1
[20] = target: Protein polybromo-1 (Homo sapiens) (UniProt Q86U86); experiment: Binding affinity to human partial length PBRM1 bromodomain 5 (S645 to D766 residues) expressed in bacterial expression system at 1 uM by BROMOscan assay; how it was run: as §1
[21] = target: Ribosomal protein S6 kinase alpha-5 (Homo sapiens) (UniProt O75582); experiment: Inhibition of recombinant human MSK1 (2 to end residues) at 10 uM using GRPRTSSFAEGKK as substrate measured after 40 mins in presence of [gamma33P]ATP by scintillation counting method
[22] = target: Cyclin-dependent kinase 2/cyclin E1 (Homo sapiens) (UniProt P24864+P24941); experiment: Inhibition of recombinant full-length human CDK2/cyclinE at 10 uM using histone H1 as substrate measured after 40 mins in presence of [gamma33P]ATP by scintillation counting method; type: protein-complex assay

Chain of Protein polybromo-1 (Homo sapiens) (Q86U86 whole entry, the tested form may be a part): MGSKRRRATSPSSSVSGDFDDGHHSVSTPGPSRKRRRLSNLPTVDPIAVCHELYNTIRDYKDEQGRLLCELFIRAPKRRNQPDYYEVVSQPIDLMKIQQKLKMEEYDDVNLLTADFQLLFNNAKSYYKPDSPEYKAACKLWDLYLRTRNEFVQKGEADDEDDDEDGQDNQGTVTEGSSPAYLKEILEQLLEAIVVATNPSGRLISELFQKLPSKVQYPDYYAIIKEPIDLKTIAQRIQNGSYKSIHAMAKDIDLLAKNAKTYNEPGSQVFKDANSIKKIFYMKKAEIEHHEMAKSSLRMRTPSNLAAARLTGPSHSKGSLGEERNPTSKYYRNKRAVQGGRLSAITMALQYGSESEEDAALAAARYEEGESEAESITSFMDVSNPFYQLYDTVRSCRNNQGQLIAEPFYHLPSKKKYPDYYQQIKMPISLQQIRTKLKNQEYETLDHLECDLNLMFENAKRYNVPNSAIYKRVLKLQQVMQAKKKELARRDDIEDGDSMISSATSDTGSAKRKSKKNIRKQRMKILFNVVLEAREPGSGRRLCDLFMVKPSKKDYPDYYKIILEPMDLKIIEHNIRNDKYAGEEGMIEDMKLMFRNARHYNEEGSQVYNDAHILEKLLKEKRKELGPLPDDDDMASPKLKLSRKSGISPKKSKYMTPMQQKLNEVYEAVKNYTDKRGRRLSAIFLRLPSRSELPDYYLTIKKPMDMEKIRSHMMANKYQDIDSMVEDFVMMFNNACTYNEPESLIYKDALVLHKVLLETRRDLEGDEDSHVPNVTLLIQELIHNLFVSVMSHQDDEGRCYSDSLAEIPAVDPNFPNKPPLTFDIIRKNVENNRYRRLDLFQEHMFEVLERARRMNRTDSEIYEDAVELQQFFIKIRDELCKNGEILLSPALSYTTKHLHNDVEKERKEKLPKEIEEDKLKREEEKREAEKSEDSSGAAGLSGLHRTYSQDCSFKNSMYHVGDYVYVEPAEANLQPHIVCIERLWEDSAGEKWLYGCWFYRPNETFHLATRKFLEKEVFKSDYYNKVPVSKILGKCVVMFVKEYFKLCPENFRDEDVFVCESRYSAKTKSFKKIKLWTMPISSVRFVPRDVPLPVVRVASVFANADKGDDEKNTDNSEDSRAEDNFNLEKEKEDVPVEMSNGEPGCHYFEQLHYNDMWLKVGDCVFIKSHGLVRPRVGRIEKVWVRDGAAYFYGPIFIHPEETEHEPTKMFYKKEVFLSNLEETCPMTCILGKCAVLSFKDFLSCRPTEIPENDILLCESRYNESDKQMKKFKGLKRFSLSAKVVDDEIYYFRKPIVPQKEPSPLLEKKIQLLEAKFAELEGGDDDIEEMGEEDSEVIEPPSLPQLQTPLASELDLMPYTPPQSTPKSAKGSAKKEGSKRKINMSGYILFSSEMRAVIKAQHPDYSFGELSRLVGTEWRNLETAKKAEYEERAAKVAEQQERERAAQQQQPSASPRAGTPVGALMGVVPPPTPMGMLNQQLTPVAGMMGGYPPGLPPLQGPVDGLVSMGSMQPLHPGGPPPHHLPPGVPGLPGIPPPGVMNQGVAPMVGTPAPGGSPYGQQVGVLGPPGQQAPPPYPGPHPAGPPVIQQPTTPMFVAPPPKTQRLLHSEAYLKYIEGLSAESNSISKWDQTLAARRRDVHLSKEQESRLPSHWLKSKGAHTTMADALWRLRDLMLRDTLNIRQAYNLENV
Chain of Insulin receptor-related protein (Homo sapiens) (P14616 27-742 limits assumed): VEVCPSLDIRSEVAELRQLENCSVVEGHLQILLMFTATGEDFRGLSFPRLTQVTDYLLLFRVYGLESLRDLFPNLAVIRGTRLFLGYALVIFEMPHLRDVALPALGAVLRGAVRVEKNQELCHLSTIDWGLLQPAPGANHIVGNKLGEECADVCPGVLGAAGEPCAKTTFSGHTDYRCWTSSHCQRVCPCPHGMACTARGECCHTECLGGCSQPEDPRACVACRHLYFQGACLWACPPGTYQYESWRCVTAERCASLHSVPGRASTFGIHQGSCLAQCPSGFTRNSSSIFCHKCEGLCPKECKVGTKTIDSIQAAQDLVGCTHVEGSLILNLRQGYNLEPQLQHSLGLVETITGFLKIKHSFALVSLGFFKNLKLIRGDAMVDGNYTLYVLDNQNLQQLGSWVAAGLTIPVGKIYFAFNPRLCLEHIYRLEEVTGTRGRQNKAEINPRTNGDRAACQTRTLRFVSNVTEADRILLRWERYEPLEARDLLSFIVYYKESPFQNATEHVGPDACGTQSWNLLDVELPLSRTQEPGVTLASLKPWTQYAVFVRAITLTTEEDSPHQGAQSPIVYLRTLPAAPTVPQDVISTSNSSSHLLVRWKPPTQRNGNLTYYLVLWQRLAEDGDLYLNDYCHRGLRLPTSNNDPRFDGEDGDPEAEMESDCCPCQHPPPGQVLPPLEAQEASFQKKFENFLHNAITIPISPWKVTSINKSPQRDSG
Chain of Insulin receptor-related protein (Homo sapiens) (P14616 747-1297 limits assumed): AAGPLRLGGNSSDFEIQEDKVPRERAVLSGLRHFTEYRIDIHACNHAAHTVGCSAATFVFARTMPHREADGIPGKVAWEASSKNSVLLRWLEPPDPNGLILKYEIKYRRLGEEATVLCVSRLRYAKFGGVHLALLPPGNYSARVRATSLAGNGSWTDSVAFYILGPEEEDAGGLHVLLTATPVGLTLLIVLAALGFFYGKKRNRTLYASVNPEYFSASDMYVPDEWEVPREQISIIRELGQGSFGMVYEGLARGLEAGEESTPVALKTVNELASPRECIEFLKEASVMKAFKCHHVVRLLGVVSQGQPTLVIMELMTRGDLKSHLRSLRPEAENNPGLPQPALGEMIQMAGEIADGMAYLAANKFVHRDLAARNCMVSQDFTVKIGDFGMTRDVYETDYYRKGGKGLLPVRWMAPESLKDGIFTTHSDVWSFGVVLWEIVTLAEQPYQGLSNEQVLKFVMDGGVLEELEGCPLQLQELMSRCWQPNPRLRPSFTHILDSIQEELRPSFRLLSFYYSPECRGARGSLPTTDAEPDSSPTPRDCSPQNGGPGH
Chain of Fibroblast growth factor receptor 1 (Homo sapiens), P11362 [V561M] (P11362 whole entry V561M, the tested form may be a part): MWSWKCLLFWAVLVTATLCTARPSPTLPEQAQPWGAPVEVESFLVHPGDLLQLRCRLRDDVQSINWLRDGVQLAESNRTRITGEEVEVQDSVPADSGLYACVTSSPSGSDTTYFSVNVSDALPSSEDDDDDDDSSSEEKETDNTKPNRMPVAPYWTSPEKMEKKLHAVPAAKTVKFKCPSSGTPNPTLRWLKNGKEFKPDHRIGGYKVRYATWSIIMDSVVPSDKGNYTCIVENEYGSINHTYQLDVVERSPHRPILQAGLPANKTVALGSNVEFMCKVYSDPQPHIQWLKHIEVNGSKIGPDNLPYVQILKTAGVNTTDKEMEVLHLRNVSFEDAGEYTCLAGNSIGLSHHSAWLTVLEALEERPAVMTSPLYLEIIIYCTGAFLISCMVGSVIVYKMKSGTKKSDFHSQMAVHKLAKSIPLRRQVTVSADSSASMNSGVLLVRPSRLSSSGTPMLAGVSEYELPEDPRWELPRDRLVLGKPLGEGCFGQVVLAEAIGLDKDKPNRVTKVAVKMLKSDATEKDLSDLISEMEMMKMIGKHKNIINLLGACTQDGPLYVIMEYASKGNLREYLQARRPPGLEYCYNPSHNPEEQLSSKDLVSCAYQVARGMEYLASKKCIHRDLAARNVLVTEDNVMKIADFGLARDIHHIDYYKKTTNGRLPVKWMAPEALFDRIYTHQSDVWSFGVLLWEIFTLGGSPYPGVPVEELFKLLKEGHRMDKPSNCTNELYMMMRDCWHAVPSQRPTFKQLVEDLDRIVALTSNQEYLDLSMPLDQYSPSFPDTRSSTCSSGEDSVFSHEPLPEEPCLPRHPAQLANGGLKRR
Chain of Casein kinase II subunit alpha' (CK2alpha2, Homo sapiens) (P19784 whole entry, looked up, the tested form may be a part): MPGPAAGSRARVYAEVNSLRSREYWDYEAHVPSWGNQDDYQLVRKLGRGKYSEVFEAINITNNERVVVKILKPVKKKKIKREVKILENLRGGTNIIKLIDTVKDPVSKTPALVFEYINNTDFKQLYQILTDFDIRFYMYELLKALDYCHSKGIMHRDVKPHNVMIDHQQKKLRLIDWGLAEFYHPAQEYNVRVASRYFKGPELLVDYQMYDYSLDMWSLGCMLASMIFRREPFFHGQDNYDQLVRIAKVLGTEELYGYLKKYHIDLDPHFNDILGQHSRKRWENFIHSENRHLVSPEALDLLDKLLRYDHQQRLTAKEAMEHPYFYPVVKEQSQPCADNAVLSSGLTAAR

## CN1C[C@H](Nc2nc3cc[nH]c3c(=O)n2C)C[C@H](c2ccc3c(c2)OCCO3)C1
[1]
  inhibition: inactive
[2]
  Activity: inactive
[3]
  ΔTm: 1.9 °C
[4]
  inhibition: inactive
[5]
  inhibition: inactive
[6]
  inhibition: inactive
[7]
  inhibition: inactive
[8]
  inhibition: inactive
[9]
  inhibition: inactive
[10]
  ΔTm: 0.3 °C
[11]
  AUC(0-inf): 2490 ng·h/mL
[12]
  inhibition: inactive
[13]
  inhibition: inactive
[14]
  inhibition: inactive
[15]
  inhibition: inactive
[16]
  inhibition: inactive
[17]
  inhibition: inactive
[18]
  inhibition: inactive
[19]
  Activity: Active
[20]
  Activity: inactive
[21]
  inhibition: inactive
[22]
  inhibition: inactive
